ChEMBL document CHEMBL3259559, “Design, synthesis and preliminary evaluation of α-sulfonyl γ-(glycinyl-amino)proline peptidomimetics as matrix metalloproteinase inhibitors” (Bioorg Med Chem, 2014)

Key:
[1] = molecular target: T1, 72 kDa type IV collagenase (Homo sapiens, UniProt P08253); assay: Inhibition of MMP2 (unknown origin) using succinylated gelatin as substrate preincubated for 10 mins before substrate addition measured after 30 mins by spectrophotometry
Summary of the method: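 Purified MMP-2 (gelatinase A) and inhibitor in 50 mmol/L sodium borate pH 8.5, preincubated 10 min at 37 °C. Succinylated gelatin then added for 30 min at 37 °C, followed by 0.03% TNBS for 20 min; OD read at 450 nm. IC₅₀ as mean with SD of three experiments.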

Aminopeptidase N = molecular target: T2, Aminopeptidase N (Sus scrofa, UniProt P15145); assay: Inhibition of pig kidney microsomal APN using L-Leu-p-nitroanilide as substrate preincubated for 5 mins before substrate addition measured after 30 mins by spectrophotometry
T2 sequence (P15145 whole entry): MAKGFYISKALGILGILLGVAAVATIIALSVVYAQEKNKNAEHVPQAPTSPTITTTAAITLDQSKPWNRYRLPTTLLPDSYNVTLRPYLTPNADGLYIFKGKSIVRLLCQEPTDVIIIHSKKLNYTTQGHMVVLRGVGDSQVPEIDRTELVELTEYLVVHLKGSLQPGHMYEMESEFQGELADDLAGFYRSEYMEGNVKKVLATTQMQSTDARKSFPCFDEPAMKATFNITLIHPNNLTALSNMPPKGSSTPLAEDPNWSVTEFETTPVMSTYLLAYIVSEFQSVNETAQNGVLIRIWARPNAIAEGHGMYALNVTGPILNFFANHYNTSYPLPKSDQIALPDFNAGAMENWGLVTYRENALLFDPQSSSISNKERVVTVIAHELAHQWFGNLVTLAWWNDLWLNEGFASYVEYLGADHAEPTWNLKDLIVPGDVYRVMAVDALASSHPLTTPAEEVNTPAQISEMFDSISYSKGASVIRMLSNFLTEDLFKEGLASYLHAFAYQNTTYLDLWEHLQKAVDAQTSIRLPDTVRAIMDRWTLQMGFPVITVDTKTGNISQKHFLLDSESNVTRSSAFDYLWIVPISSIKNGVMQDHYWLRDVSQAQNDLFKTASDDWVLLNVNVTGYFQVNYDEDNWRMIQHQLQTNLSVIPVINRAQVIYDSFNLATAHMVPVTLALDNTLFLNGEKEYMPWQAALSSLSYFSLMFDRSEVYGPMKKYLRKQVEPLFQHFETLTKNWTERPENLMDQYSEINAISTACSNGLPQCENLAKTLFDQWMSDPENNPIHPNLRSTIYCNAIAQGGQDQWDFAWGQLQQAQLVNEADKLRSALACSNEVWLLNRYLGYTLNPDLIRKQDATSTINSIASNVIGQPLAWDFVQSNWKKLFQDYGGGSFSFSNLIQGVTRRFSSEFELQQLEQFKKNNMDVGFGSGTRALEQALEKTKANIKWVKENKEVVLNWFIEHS

Histone deacetylase = assay: Inhibition of HDAC in human HeLa nuclear extract using Boc-Lys (acetyl)-AMC as fluorogenic substrate after 30 mins by spectrophotometry; type: protein assay
[2] = molecular target: T1, 72 kDa type IV collagenase; assay: Inhibition of MMP2 in human SKOV3 cell suspension using succinylated gelatin as substrate preincubated for 10 mins before substrate addition measured after 30 mins by spectrophotometry; set-up: species or system SK-OV-3
Summary of the method: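 Enzyme source was SKOV-3 cells suspended in PBS, 1 × 10⁵/well, incubated with inhibitor in 50 mmol/L sodium borate pH 8.5 for 10 min at 37 °C. Succinylated gelatin added for 30 min at 37 °C, then 0.03% TNBS for 20 min; absorbance at 450 nm. IC₅₀ as mean with SD of three experiments.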

HL-60 = assay: Antiproliferative activity against human HL60 cells after 48 hrs by MTT assay; type: functional, cell-based; conditions: HL-60, 48 h
Summary of the method: (§1)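 Cells kept in RPMI1640 with 10% FBS at 37 °C, 5% CO₂; seeded 10,000/well, grown 4 h, then exposed to graded compound concentrations for 48 h. 0.5% MTT added for 4 h, formazan dissolved in DMSO 15 min. IC₅₀ as mean with SD of triplicate experiments.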

A549 = assay: Antiproliferative activity against human A549 cells after 48 hrs by MTT assay; type: functional, cell-based; conditions: A549, 48 h; summary of the method: as §1
SK-OV-3 = assay: Antiproliferative activity against human SKOV3 cells after 48 hrs by MTT assay; type: functional, cell-based; conditions: SK-OV-3, 48 h; summary of the method: as §1

T1 sequence (P08253 whole entry): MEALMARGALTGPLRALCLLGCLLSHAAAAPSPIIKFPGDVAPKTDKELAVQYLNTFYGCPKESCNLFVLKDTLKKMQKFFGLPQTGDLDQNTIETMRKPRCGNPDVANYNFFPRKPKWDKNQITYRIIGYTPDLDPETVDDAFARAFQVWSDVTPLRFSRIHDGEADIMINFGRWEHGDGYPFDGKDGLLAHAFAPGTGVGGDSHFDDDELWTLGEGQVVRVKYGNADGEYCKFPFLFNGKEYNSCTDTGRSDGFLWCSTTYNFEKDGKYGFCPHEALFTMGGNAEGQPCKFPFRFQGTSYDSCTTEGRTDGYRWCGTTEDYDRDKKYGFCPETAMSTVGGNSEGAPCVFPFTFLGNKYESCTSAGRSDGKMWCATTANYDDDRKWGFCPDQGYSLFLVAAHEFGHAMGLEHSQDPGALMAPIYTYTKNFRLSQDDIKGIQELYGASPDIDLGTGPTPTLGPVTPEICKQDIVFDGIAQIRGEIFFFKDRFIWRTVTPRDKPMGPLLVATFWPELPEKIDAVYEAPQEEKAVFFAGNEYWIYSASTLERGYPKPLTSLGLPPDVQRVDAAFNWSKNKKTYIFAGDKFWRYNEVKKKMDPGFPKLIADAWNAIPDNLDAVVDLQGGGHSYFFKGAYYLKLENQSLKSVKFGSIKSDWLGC

SMILES	IC50 [1]	IC50 (Aminopeptidase N)	IC50 (Histone deacetylase)	IC50 [2]	IC50 (HL-60)	IC50 (A549)	IC50 (SK-OV-3)
CC[C@H](C)[C@H](N)C(=O)NCC(=O)N[C@H]1C[C@@H](C(=O)NO)N(S(=O)(=O)c2ccc(OC)cc2)C1.Cl	1.94 µM	89.9 µM	> 100 µM				
COc1ccc(S(=O)(=O)N2C[C@@H](NC(=O)CNC(=O)[C@@H](N)CCSC)C[C@H]2C(=O)NO)cc1.Cl	0.76 µM	> 100 µM	> 100 µM	35.9 µM			
CC[C@H](C)[C@H](N)C(=O)NCC(=O)N[C@H]1C[C@@H](C(=O)NO)N(S(=O)(=O)c2ccc(Cl)cc2)C1.Cl	1.28 µM	86.4 µM	> 100 µM				
COc1ccc(S(=O)(=O)N2C[C@@H](NC(=O)CNC(=O)[C@@H](N)C(C)C)C[C@H]2C(=O)NO)cc1.Cl	2.71 µM	90.8 µM	> 100 µM				
CC(C)C[C@H](NC(=O)[C@@H](O)[C@H](N)Cc1ccccc1)C(=O)O [UBENIMEX]	> 100 µM						
Cc1ccc(S(=O)(=O)N2C[C@@H](NC(=O)CNC(=O)[C@@H](N)Cc3ccccc3)C[C@H]2C(=O)NO)cc1.Cl	0.98 µM	88 µM	> 100 µM				
CC(C)C[C@H](N)C(=O)NCC(=O)N[C@H]1C[C@@H](C(=O)NO)N(S(=O)(=O)c2ccc(Cl)cc2)C1.Cl	0.27 µM	72.3 µM	> 100 µM	18.4 µM	> 1000 µM	> 1000 µM	196 µM
Cc1ccc(S(=O)(=O)N2C[C@@H](NC(=O)CNC(=O)[C@H](C)N)C[C@H]2C(=O)NO)cc1.Cl	4.36 µM	> 100 µM	> 100 µM				
Cl.N[C@@H](Cc1ccccc1)C(=O)NCC(=O)N[C@H]1C[C@@H](C(=O)NO)N(S(=O)(=O)c2ccccc2)C1	2.07 µM	94.5 µM	> 100 µM				
Cc1ccc(S(=O)(=O)N2C[C@@H](NC(=O)CNC(=O)[C@@H](N)C(C)C)C[C@H]2C(=O)NO)cc1.Cl	2.95 µM	96.2 µM	> 100 µM				
CSCC[C@H](N)C(=O)NCC(=O)N[C@H]1C[C@@H](C(=O)NO)N(S(=O)(=O)c2ccc(Cl)cc2)C1.Cl	0.46 µM	95.3 µM	> 100 µM	26.2 µM	> 1000 µM	> 1000 µM	322 µM
COc1ccc(S(=O)(=O)N2C[C@@H](NC(=O)CNC(=O)[C@@H](N)Cc3ccccc3)C[C@H]2C(=O)NO)cc1.Cl	0.72 µM	93.8 µM	> 100 µM	31.5 µM			
Cc1ccc(S(=O)(=O)N2C[C@@H](NC(=O)CNC(=O)[C@@H](N)CC(C)C)C[C@H]2C(=O)NO)cc1.Cl	0.87 µM	75.8 µM	> 100 µM	38.3 µM			
CC(C)[C@H](N)C(=O)NCC(=O)N[C@H]1C[C@@H](C(=O)NO)N(S(=O)(=O)c2ccccc2)C1.Cl	5.76 µM	> 100 µM	> 100 µM				
CC(C)[C@H](N)C(=O)NCC(=O)N[C@H]1C[C@@H](C(=O)NO)N(S(=O)(=O)c2ccc(Cl)cc2)C1.Cl	1.81 µM	79.6 µM	> 100 µM				
CSCC[C@H](N)C(=O)NCC(=O)N[C@H]1C[C@@H](C(=O)NO)N(S(=O)(=O)c2ccc(C)cc2)C1.Cl	1.03 µM	> 100 µM	> 100 µM				
C[C@H](N)C(=O)NCC(=O)N[C@H]1C[C@@H](C(=O)NO)N(S(=O)(=O)c2ccc(Cl)cc2)C1.Cl	3.36 µM	> 100 µM	> 100 µM				
COc1ccc(/C=C/C(=O)N2C[C@@H](NC(=O)c3cccnc3)C[C@H]2C(=O)NO)cc1OC	0.95 µM	> 100 µM	> 100 µM	43.7 µM	> 1000 µM	> 1000 µM	697 µM
CC(C)C[C@H](N)C(=O)NCC(=O)N[C@H]1C[C@@H](C(=O)NO)N(S(=O)(=O)c2ccccc2)C1.Cl	1.52 µM	82.3 µM	> 100 µM				
CSCC[C@H](N)C(=O)NCC(=O)N[C@H]1C[C@@H](C(=O)NO)N(S(=O)(=O)c2ccccc2)C1.Cl	2.32 µM	> 100 µM	> 100 µM				
CC[C@H](C)[C@H](N)C(=O)NCC(=O)N[C@H]1C[C@@H](C(=O)NO)N(S(=O)(=O)c2ccccc2)C1.Cl	5.21 µM	> 100 µM	> 100 µM				
CC[C@H](C)[C@H](N)C(=O)NCC(=O)N[C@H]1C[C@@H](C(=O)NO)N(S(=O)(=O)c2ccc(C)cc2)C1.Cl	2.05 µM	92.6 µM	> 100 µM				
COc1ccc(S(=O)(=O)N2C[C@@H](NC(=O)CNC(=O)[C@H](C)N)C[C@H]2C(=O)NO)cc1.Cl	4.19 µM	> 100 µM	> 100 µM				
C[C@H](N)C(=O)NCC(=O)N[C@H]1C[C@@H](C(=O)NO)N(S(=O)(=O)c2ccccc2)C1.Cl	7.43 µM	> 100 µM	> 100 µM				
Cl.N[C@@H](Cc1ccccc1)C(=O)NCC(=O)N[C@H]1C[C@@H](C(=O)NO)N(S(=O)(=O)c2ccc(Cl)cc2)C1	0.43 µM	89.9 µM	> 100 µM	24.7 µM	> 1000 µM	> 1000 µM	285 µM
COc1ccc(S(=O)(=O)N2C[C@@H](NC(=O)CNC(=O)[C@@H](N)CC(C)C)C[C@H]2C(=O)NO)cc1.Cl	0.52 µM	83.6 µM	> 100 µM	29.7 µM			
